Measurements reported in ChEMBL document CHEMBL5647695, “Cyclin-dependent kinase 9 (CDK9) is a novel prognostic marker and therapeutic target in osteosarcoma” (EBioMedicine, 2019).
Activity calls are given as the source filed them. The rule behind the calls is not given here.

Experiments:
U2OS [1] = assay: Effect on RNAPII total protein expression in human U2OS cells at 2.5 to 20 uM incubated for 48 hrs by Western blot analysis; assay type: functional, cell-based; details: dose 2.5-20 µM
Summary of the method: (§1)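 Cells seeded in 6-well plates (6 × 10^5 cells/well) and treated with 2.5, 5, 10, 20 μM for 48 h. RIPA lysates resolved by SDS-PAGE and blotted to nitrocellulose. Primary antibodies to CDK9, RNAPII ser2, total RNAPII, MCL-1, BIRC5 and tubulin (1:1000, 4 °C overnight), then IR-dye secondaries; infrared imaging. Densitometry relative to tubulin, mean ± SE in triplicate.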

U2OS [2] = assay: Cytotoxicity against human U2OS cells assessed as inhibition of cell proliferation incubated for 5 days by MTT assay; assay type: functional, cell-based
Summary of the method: (§2)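 Cells in RPMI 1640 with 10% FBS, seeded at 4 × 10^3 cells/well in 96-well plates and exposed to 0, 2.5, 5, 10, 20 μM for 5 days. MTT (5 mg/mL stock) added for 4 h at 37 °C; formazan dissolved in acid isopropanol and read at 490 nm. IC50 from the dose–response; mean ± SE of 2 experiments in triplicate.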

KHOS/NP [3] = assay: Cytotoxicity against human KHOS/NP cells assessed as inhibition of cell proliferation incubated for 5 days by MTT assay; assay type: functional, cell-based; summary of the method: as §2
U2OS [4] = assay: Cytotoxicity against human U2OS cells assessed as morphological changes incubated for 3 days by microscopic analysis; assay type: functional, cell-based; details: dose 2.5-20 µM, time 3.0 day
Summary of the method: (§3)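 Cells treated with 0, 2.5, 5, 10, 20 μM for 72 h, then examined by light microscopy for morphology and number of viable cells.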

KHOS/NP [5] = assay: Cytotoxicity against human KHOS/NP cells assessed as morphological changes incubated for 3 days by microscopic analysis; assay type: functional, cell-based; details: dose 2.5-20 µM, time 3.0 day; summary of the method: as §3
U2OS [6] = assay: Cytotoxicity against human U2OS cells assessed as reduction in viable cell number incubated for 3 days by microscopic analysis; assay type: functional, cell-based; details: dose 2.5-20 µM, time 3.0 day; summary of the method: as §3
KHOS/NP [7] = assay: Cytotoxicity against human KHOS/NP cells assessed as reduction in viable cell number incubated for 3 days by microscopic analysis; assay type: functional, cell-based; details: dose 2.5-20 µM, time 3.0 day; summary of the method: as §3
[8] = biological target: Cyclin-dependent kinase 9 (Homo sapiens) (UniProt P50750); assay: Inhibition of CDK9 in human U2OS cells assessed as reduction in phosphorylated RNAPII protein expression at Ser2 residue incubated for 48 hrs by Western blot analysis; assay type: cell-based; details: dose 2.5-20 µM; summary of the method: as §1
Sequence of Cyclin-dependent kinase 9 (Homo sapiens) (P50750 whole entry): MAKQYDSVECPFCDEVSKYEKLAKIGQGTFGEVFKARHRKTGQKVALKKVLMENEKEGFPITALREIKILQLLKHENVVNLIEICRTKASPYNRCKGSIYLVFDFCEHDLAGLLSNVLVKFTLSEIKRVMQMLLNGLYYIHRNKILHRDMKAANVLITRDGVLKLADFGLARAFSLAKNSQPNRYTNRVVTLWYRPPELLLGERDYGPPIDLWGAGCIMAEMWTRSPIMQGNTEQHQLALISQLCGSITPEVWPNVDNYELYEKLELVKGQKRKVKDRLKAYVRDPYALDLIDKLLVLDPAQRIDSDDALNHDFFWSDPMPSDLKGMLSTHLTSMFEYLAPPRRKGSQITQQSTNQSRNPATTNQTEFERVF

[9] = biological target: Cyclin-dependent kinase 9 (Homo sapiens) (UniProt P50750); assay: Inhibition of CDK9 in human KHOS/NP cells assessed as reduction in phosphorylated RNAPII protein expression at Ser2 residue incubated for 48 hrs by Western blot analysis; assay type: cell-based; details: dose 2.5-20 µM; summary of the method: as §1
[10] = biological target: Cyclin-dependent kinase 9 (Homo sapiens) (UniProt P50750); assay: Inhibition of CDK9 in human U2OS cells assessed as reduction in MCL-1 protein expression incubated for 48 hrs by Western blot analysis; assay type: cell-based; details: dose 2.5-20 µM; summary of the method: as §1
[11] = biological target: Cyclin-dependent kinase 9 (Homo sapiens) (UniProt P50750); assay: Inhibition of CDK9 in human KHOS/NP cells assessed as reduction in MCL-1 protein expression incubated for 48 hrs by Western blot analysis; assay type: cell-based; details: dose 2.5-20 µM; summary of the method: as §1
[12] = biological target: Cyclin-dependent kinase 9 (Homo sapiens) (UniProt P50750); assay: Inhibition of CDK9 in human U2OS cells assessed as reduction in BIRC5 protein expression incubated for 48 hrs by Western blot analysis; assay type: cell-based; details: dose 2.5-20 µM; summary of the method: as §1
[13] = biological target: Cyclin-dependent kinase 9 (Homo sapiens) (UniProt P50750); assay: Inhibition of CDK9 in human KHOS/NP cells assessed as reduction in BIRC5 protein expression incubated for 48 hrs by Western blot analysis; assay type: cell-based; details: dose 2.5-20 µM; summary of the method: as §1
KHOS/NP [14] = assay: Effect on RNAPII total protein expression in human KHOS/NP cells at 2.5 to 20 uM incubated for 48 hrs by Western blot analysis; assay type: functional, cell-based; details: dose 2.5-20 µM; summary of the method: as §1
U2OS [15] = assay: Effect on CDK9 protein expression in human U2OS cells at 2.5 to 20 uM incubated for 48 hrs by Western blot analysis; assay type: functional, cell-based; details: dose 2.5-20 µM; summary of the method: as §1
KHOS/NP [16] = assay: Effect on CDK9 protein expression in human KHOS/NP cells at 2.5 to 20 uM incubated for 48 hrs by Western blot analysis; assay type: functional, cell-based; details: dose 2.5-20 µM; summary of the method: as §1
U2OS [17] = assay: Induction of apoptosis in human U2OS cells assessed as viable cells at 10 uM by Annexin V/PI staining based flow cytometry analysis (reference value: 94.5%); assay type: functional; details: read-out: Activity
U2OS [18] = assay: Induction of apoptosis in human U2OS cells assessed as early apoptotic cells at 10 uM by Annexin V/PI staining based flow cytometry analysis (reference value: 5%); assay type: functional
U2OS [19] = assay: Induction of apoptosis in human U2OS cells assessed as late apoptotic cells at 10 uM by Annexin V/PI staining based flow cytometry analysis (reference value: 0.4%); assay type: functional
U2OS [20] = assay: Induction of apoptosis in human U2OS cells assessed as dead cells at 10 uM by Annexin V/PI staining based flow cytometry analysis (reference value: 0.1%); assay type: functional
KHOS/NP [21] = assay: Induction of apoptosis in human KHOS/NP cells assessed as viable cells at 10 uM by Annexin V/PI staining based flow cytometry analysis (reference value: 94.1%); assay type: functional; details: read-out: Activity
KHOS/NP [22] = assay: Induction of apoptosis in human KHOS/NP cells assessed as early apoptotic cells at 10 uM by Annexin V/PI staining based flow cytometry analysis (reference value: 5.3%); assay type: functional
KHOS/NP [23] = assay: Induction of apoptosis in human KHOS/NP cells assessed as late apoptotic cells at 10 uM by Annexin V/PI staining based flow cytometry analysis (reference value: 0.3%); assay type: functional
U2OS [24] = assay: Inhibition of colony formation in human U2OS cells assessed as reduction in colony number and size incubated for 12 days by Giemsa staining based analysis; assay type: functional, cell-based; details: dose 5-10 µM, time 12.0 day
Summary of the method: (§4)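 Seeded at 150 cells/well in 12-well plates with 0, 5 or 10 μM inhibitor; 12 days at 37 °C. Colonies fixed 10 min in methanol, stained 20 min with 10% Giemsa and photographed.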

KHOS/NP [25] = assay: Inhibition of colony formation in human KHOS/NP cells assessed as reduction in colony number and size incubated for 12 days by Giemsa staining based analysis; assay type: functional, cell-based; details: dose 5-10 µM, time 12.0 day; summary of the method: as §4
U2OS [26] = assay: Inhibition of cell migration in human U2OS cells at 10 uM by wound healing assay; assay type: functional, cell-based; details: time 24-72 hrs
Summary of the method: (§5)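 Monolayers of 4 × 10^5 cells/well in 6-well plates, grown overnight, scratched with two parallel lines, then exposed to 10 μM in 2% FBS medium for 72 h. Photographed at 0, 24, 48, 72 h; width measured at five sites per image. Migration distance = (width at 0 h − width at time point)/2.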

KHOS/NP [27] = assay: Inhibition of cell migration in human KHOS/NP cells at 10 uM by wound healing assay; assay type: functional, cell-based; details: time 24-72 hrs; summary of the method: as §5
U2OS [28] = assay: Antitumor activity against human U2OS cells cultured as 3D spheroids assessed as reduction in spheroid diameter at 10 uM incubated for 12 days with media replacement for every 24 to 48 hrs and measured every 2 days by Calcein AM staining based fluorescence microscopic analysis relative to control; assay type: functional; design: scale not given: the % may be the effect or the level left; details: time 12 day
Summary of the method: (§6)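 Spheroids grown in 3D hydrogel culture plates, 2 × 10^5 cells/well, with 10 μM inhibitor added at seeding; untreated cells as blank control. 37 °C, 5% CO2, medium changed every 24–48 h. Diameter photographed every 2 days; at 12 days spheroids harvested, stained 15 min with 0.25 μM Calcein AM and imaged by fluorescence microscopy. Mean ± SE of 2 experiments in triplicate.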

KHOS/NP [29] = assay: Antitumor activity against human KHOS/NP cells cultured as 3D spheroids assessed as reduction in spheroid diameter at 10 uM incubated for 12 days with media replacement for every 24 to 48 hrs and measured every 2 days by Calcein AM staining based fluorescence microscopic analysis relative to control; assay type: functional; design: scale not given: the % may be the effect or the level left; details: time 12 day; summary of the method: as §6

COc1ccccc1-c1cc(Nc2cccc(CS(N)(=O)=O)c2)ncn1
Activity (U2OS [1]): inactive | IC50 (U2OS [2]; 120 h): 5.8 µM | Activity (U2OS [2]; time 5.0 day): Dose-Dependent Effect | IC50 (KHOS/NP [3]; 120 h): 6.5 µM | Activity (KHOS/NP [3]; time 5.0 day): Dose-Dependent Effect | Activity (U2OS [4]): Dose-Dependent Effect | Activity (KHOS/NP [5]): Dose-Dependent Effect | Activity (U2OS [6]): Dose-Dependent Effect | Activity (KHOS/NP [7]): Dose-Dependent Effect | inhibition [8]: Dose-Dependent Effect | inhibition [9]: Dose-Dependent Effect | inhibition [10]: Dose-Dependent Effect | inhibition [11]: Dose-Dependent Effect | inhibition [12]: Dose-Dependent Effect | inhibition [13]: Dose-Dependent Effect | Activity (KHOS/NP [14]): inactive | Activity (U2OS [15]): inactive | Activity (KHOS/NP [16]): inactive | viability at 10 µM (U2OS [17]): 91.8% | Activity (U2OS [18]): 6.4% | Activity (U2OS [19]): 1.5% | Activity (U2OS [20]): 0.3% | viability at 10 µM (KHOS/NP [21]): 88.5% | Activity (KHOS/NP [22]): 2.8% | Activity (KHOS/NP [23]): 6% | inhibition (U2OS [24]): Dose-Dependent Effect | inhibition (KHOS/NP [25]): Dose-Dependent Effect | inhibition (U2OS [26]): Dose-Dependent Effect | inhibition (KHOS/NP [27]): Dose-Dependent Effect | Activity (U2OS [28]): 57.4% | Activity (KHOS/NP [29]): 48.8%
